A selection: hits, their analogues and other compounds. The true share with any hit is near 3%.
TAAR1 antagonist: human TAAR1 antagonism. CHO RD-HGA16 TAAR1, Fluo-8 calcium fluorescence, antagonist. inhibition, % at 3 µM. AID 624466. hit rate 1.5% among 360,000;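 active = inhibition above a per-plate cutoff, the mean inhibition of test compounds on that plate plus 3 SD, cut at about 49% in these data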
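System: CHO RD-HGA16 cells bearing hTAAR1. Reagent: EC80 β-phenethylamine stimulus. Schedule: seeding 17-24 h prior, 75-min 37 °C, 30-min RT dye loading. Signal: Fluo-8 intracellular calcium dye fluorescence, real-time kinetic reads. Read-out: % inhibition from peak post-agonist over basal fluorescence ratio. Benchmarks: vehicle wells and EC80 agonist wells. Replicates: n of 1.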
M4 ag: CHRM4 agonism in calcium assay; P08173; CHO-K1 hM4/Gqi5, Fluo-8 calcium fluorescence; vehicle 0%, full acetylcholine response 100%; activation, % at 3 µM; hit rate 0.14% among 360,000; AID 624127;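 active = activation above the run mean over all test wells plus 3 SD, cut at about 32% in these data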;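 also: peak over basal fluorescence ratio per well then scaled between controls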
Target sequence (P08173 whole entry, looked up): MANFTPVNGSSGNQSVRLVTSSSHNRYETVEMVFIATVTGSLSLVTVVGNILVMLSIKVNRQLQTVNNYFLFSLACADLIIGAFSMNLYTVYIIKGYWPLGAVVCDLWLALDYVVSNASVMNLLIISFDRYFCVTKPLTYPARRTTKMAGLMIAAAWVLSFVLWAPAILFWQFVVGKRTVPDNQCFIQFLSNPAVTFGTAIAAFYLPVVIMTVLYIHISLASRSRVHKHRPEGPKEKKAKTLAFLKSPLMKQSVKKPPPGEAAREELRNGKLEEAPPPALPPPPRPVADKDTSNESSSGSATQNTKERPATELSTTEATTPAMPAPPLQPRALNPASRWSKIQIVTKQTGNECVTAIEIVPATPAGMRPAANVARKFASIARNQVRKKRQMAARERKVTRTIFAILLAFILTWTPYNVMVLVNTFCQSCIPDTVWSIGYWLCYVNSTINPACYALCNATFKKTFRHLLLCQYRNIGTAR
TAAR1 agonist: human TAAR1 agonism. CHO RD-HGA16 TAAR1, Fluo-8 calcium fluorescence; vehicle wells 0%, saturating PEA agonist 100%. Q96RJ0. hit rate 0.99% among 360,000. activation, % at 3 µM;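 active = activation above the mean activation of all test compounds in the run plus 3 SD, cut at about 38% in these data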
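test system = CHO RD-HGA16 cells carrying human TAAR1 plus Gα16 | schedule = 17-24 h seeding, 75 min 37 °C dye, 30 min RT | compound dosing = 3 µM single concentration | control set = DMSO and PEA EC100 | replicates = n 1 | signal = Fluo-8 fluorescence, 5 s baseline then 140 s kinetic read | measure = percent activation vs PEA EC100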
CHRM4 antagonist: blocks acetylcholine activation of human M4 receptor; P08173; CHO-hM4 cells, ACh EC80, Fluo-8 calcium fluorescence; inhibition, % at 3 µM; hit rate 0.73% among 360,000; AID 624125;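 active = inhibition above its plate's cutoff, the mean inhibition of sample wells plus 3 SD, cut at about 27% in these data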
CHRM4 PAM: CHRM4 positive allosteric modulation; P08173; CHO-K1 hM4/Gqi5, Fluo-8 calcium fluorescence, ACh EC20; 0% = ACh EC20, 100% = maximal ACh; activation, % at 3 µM; hit rate 0.4% among 360,000;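 active = activation above its plate's cutoff, the mean activation of sample wells plus 3 SD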
Each line names hits and unclear results; the compound was inactive in the other large screens.

C[C@@H]1CNC(=O)c2c(C(=O)Nc3ccc(CNC(=O)OC(C)(C)C)cc3)ncn21	TAAR1 antagonist 50
COc1ccc(CNC(=O)c2csc(Cc3ccccc3)n2)cc1	none
COc1ccc(-c2c(C(=O)c3ccc(Br)cc3)[nH]c(N)c2C(=O)NCCc2c[nH]c3ccccc23)cc1OC	none (no result: M4 ag, CHRM4 antagonist, CHRM4 PAM)
CCOC(=O)N1CCN(C(=O)c2ccc3nc(N4CCC(C)CC4)sc3c2)CC1	CHRM4 PAM 16
CC(=O)c1c(O)cc2c3c1OC(C)(C)C1CCC(C)(CC31)O2 (stereo unspecified)	TAAR1 antagonist 52.3
CC1(Oc2ccc(CC#N)cc2)CCN(Cc2ccc(-n3ccnc3)cc2)C1 (stereo unspecified)	none
CN(C(=O)c1ccc(NC(=O)Cc2cccc([N+](=O)[O-])c2)cc1)C1CC1	none
Cc1c(C2(O)CCCCC2)[nH]c2cc(C(F)(F)F)ccc12	CHRM4 antagonist 33.3
O=C(CCS(=O)(=O)c1ccccc1)Nc1cccc(-c2nc3ccccc3s2)c1	TAAR1 antagonist 60
CC(C)C[C@H](NC(=O)c1ccccn1)C(=O)N1CCC[C@H]1C(=O)NCc1ccccc1	none (no result: M4 ag, CHRM4 antagonist, CHRM4 PAM)
CCOC(=O)N1CCN(C(=O)c2ccc3nc(N4CCCCC4)sc3c2)CC1	none
CN(CCCN1CCCCC1)C(=O)c1cc(COc2ccc(F)cc2F)on1	CHRM4 antagonist 35.8
N#C/C(=C\c1ccc(N2CCOCC2)o1)C(=O)NCCc1ccccc1	M4 ag 34.5, TAAR1 agonist 40.6
CCN(CC)CC#CCC(O)(c1ccccc1)c1ccc(Br)cc1 (stereo unspecified)	CHRM4 antagonist 29.7
CC(=O)c1c(C)[nH]c(C(=O)OCC(=O)Nc2cc(Cl)ccc2[N+](=O)[O-])c1C	TAAR1 antagonist 51
Cc1ccc(-c2noc(-c3ccno3)n2)cc1	CHRM4 PAM 30.6
O=C(Nc1ccncc1)c1ccc2c(c1)C(=O)N(C1CCCCC1)C2=O	CHRM4 antagonist 42
C=CC[n+]1c(/C=C2\C=Cc3cc(C)ccc3N2CC)ccc2ccccc21	CHRM4 antagonist 32.7
COc1cccc(-c2cc(C(=O)N3CCN(c4ncccn4)CC3)c3ccccc3n2)c1	TAAR1 antagonist 56
C=CCN(C(=O)c1csnn1)C(C(=O)NCc1ccccc1)c1cccs1 (stereo unspecified)	none
C(=C\c1ccccc1)/CN1CCN(C(c2cccc3ccccc23)c2nnnn2C2CCCC2)CC1 (stereo unspecified)	CHRM4 antagonist 96.5
Cc1nc2c(c(=O)c3ccccc3n2C)c(=O)n1-c1ccccc1	none
CCCCCCn1cc(CN2CC(N(C)CCC)CS2(=O)=O)nn1 (stereo unspecified)	none
O=C(N[C@H](C(=O)N1CCC[C@H]1C(=O)NC1CCCC1)c1ccccc1)c1ccccc1	none (no result: M4 ag, CHRM4 antagonist, CHRM4 PAM)
OC(c1cc(-c2cccc(Cl)c2)nc2ccccc12)C1CCCCN1 (stereo unspecified)	CHRM4 antagonist 37.0
CN(C)c1ccc(Nc2nc(N)c3ccccc3n2)cc1	none
CC(C)(C)C(=O)/C(C#N)=C/c1cccs1	none
N#Cc1ccc(S(=O)(=O)NC(=O)[C@H]2O[C@@H](n3ccc(=O)[nH]c3=O)[C@H](O)[C@@H]2O)cc1	none (no result: M4 ag, CHRM4 antagonist, CHRM4 PAM)
C=CCC[C@@H](Cc1ccc(F)cc1)C(=O)OC[C@H](C)NC(=O)[C@@H](CC=C)CC(=O)N(CCO)Cc1ccccc1	none
O=C(NCc1ccccc1)c1nc[nH]c1C(=O)NCc1ccccc1	none
CCCc1nc2n[nH]c(N)c2c2c1CCC2	none
CCc1nnc(NC(=O)c2ccc(Cl)c(S(=O)(=O)N3CCc4ccccc43)c2)s1	none
O=c1c2ccccc2n2c(-c3cccc(F)c3)nnc2n1Cc1ccccc1	CHRM4 PAM 21
O=C(Nc1cccc(C(=O)N2CCOCC2)c1)C1CCCCC1	none
CC(C)NC(=O)c1cnc(N2CCN(c3ccccn3)CC2)c2ccccc12	none
Nc1nnc(CC(=O)N/N=C/c2cccc(OCCOc3ccccc3)c2)s1	none
COc1ccc(N2C[C@H](CSC)[C@@H](CC(=O)Nc3ccccc3)C2=O)cc1	none
